Reference: ChEMBL document CHEMBL3046428, “Isolation, characterization and antifungal activity of major constituents of the Himalayan lichen Parmelia reticulata Tayl” (2011)
Converted amounts (≈) assume the structure as drawn.

Legend:
Assay type in all cases: functional
[1] = system: Athelia rolfsii; experiment: Antifungal activity against Athelia rolfsii assessed as growth inhibition by poisoned food technique; settings: Agroathelia rolfsii; read-out: ED50 (the source's name)
How it was run: (§1)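 ED50 from poisoned-food growth inhibition on PDA at 250, 125 and 62.5 μg/mL in medium, with an acetone control. Plates were inoculated with a 5 mm mycelial disc, incubated at 28 °C, and colony diameter was measured in quadruplicate. Percent inhibition was corrected by Abbott's formula, using a correction factor from the 9 cm dish diameter, and ED50 (μg/mL) was derived by probit analysis.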

[2] = system: Macrophomina phaseolina; experiment: Antifungal activity against Rhizoctonia bataticola assessed as growth inhibition at 62.5 ug/ml by poisoned food technique
How it was run: (§2)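 Poisoned-food assay on PDA. Test material was diluted in acetone and mixed into molten medium at final 250, 125 or 62.5 μg/mL, with 1 mL acetone as control. Plates received a 5 mm mycelial disc from the front of a 2-week-old colony and were incubated at 28 °C until control growth was nearly complete. Colony diameter was measured, giving %I = (C−T)/C×100. Mean ± SD of four replicates.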

[3] = system: Rhizoctonia solani; experiment: Antifungal activity against Rhizoctonia solani assessed as growth inhibition at 125 ug/ml by poisoned food technique; how it was run: as §2
[4] = system: Globisporangium debaryanum; experiment: Antifungal activity against Pythium debaryanum assessed as growth inhibition at 125 ug/ml by poisoned food technique; how it was run: as §2
[5] = system: Pythium aphanidermatum; experiment: Antifungal activity against Pythium aphanidermatum assessed as growth inhibition at 62.5 ug/ml by poisoned food technique; how it was run: as §2
[6] = system: Fusarium udum; experiment: Antifungal activity against Fusarium udum assessed as growth inhibition at 250 ug/ml by poisoned food technique; how it was run: as §2
[7] = system: Globisporangium debaryanum; experiment: Antifungal activity against Pythium debaryanum assessed as growth inhibition at 250 ug/ml by poisoned food technique; how it was run: as §2
[8] = system: Globisporangium debaryanum; experiment: Antifungal activity against Pythium debaryanum assessed as growth inhibition at 62.5 ug/ml by poisoned food technique; how it was run: as §2
[9] = system: Rhizoctonia solani; experiment: Antifungal activity against Rhizoctonia solani assessed as growth inhibition by poisoned food technique; settings: read-out: ED50 (the source's name); how it was run: as §1
[10] = system: Macrophomina phaseolina; experiment: Antifungal activity against Rhizoctonia bataticola assessed as growth inhibition at 125 ug/ml by poisoned food technique; how it was run: as §2
[11] = system: Macrophomina phaseolina; experiment: Antifungal activity against Rhizoctonia bataticola assessed as growth inhibition at 250 ug/ml by poisoned food technique; how it was run: as §2
[12] = system: Fusarium udum; experiment: Antifungal activity against Fusarium udum assessed as growth inhibition at 125 ug/ml by poisoned food technique; how it was run: as §2
[13] = system: Rhizoctonia solani; experiment: Antifungal activity against Rhizoctonia solani assessed as growth inhibition at 250 ug/ml by poisoned food technique; how it was run: as §2
[14] = system: Fusarium udum; experiment: Antifungal activity against Fusarium udum assessed as growth inhibition by poisoned food technique; settings: read-out: ED50 (the source's name); how it was run: as §1
[15] = system: Rhizoctonia solani; experiment: Antifungal activity against Rhizoctonia solani assessed as growth inhibition at 62.5 ug/ml by poisoned food technique; how it was run: as §2
[16] = system: Athelia rolfsii; experiment: Antifungal activity against Athelia rolfsii assessed as growth inhibition at 62.5 ug/ml by poisoned food technique; settings: Agroathelia rolfsii; how it was run: as §2
[17] = system: Pythium aphanidermatum; experiment: Antifungal activity against Pythium aphanidermatum assessed as growth inhibition at 125 ug/ml by poisoned food technique; how it was run: as §2
[18] = system: Athelia rolfsii; experiment: Antifungal activity against Athelia rolfsii assessed as growth inhibition at 125 ug/ml by poisoned food technique; settings: Agroathelia rolfsii; how it was run: as §2
[19] = system: Pythium aphanidermatum; experiment: Antifungal activity against Pythium aphanidermatum assessed as growth inhibition at 250 ug/ml by poisoned food technique; how it was run: as §2
[20] = system: Fusarium udum; experiment: Antifungal activity against Fusarium udum assessed as growth inhibition at 62.5 ug/ml by poisoned food technique; how it was run: as §2
[21] = system: Athelia rolfsii; experiment: Antifungal activity against Athelia rolfsii assessed as growth inhibition at 250 ug/ml by poisoned food technique; settings: Agroathelia rolfsii; how it was run: as §2
[22] = system: Pythium aphanidermatum; experiment: Antifungal activity against Pythium aphanidermatum assessed as growth inhibition by poisoned food technique; settings: read-out: ED50 (the source's name); how it was run: as §1
[23] = system: Macrophomina phaseolina; experiment: Antifungal activity against Rhizoctonia bataticola assessed as growth inhibition by poisoned food technique; settings: read-out: ED50 (the source's name); how it was run: as §1
[24] = system: Globisporangium debaryanum; experiment: Antifungal activity against Pythium debaryanum assessed as growth inhibition by poisoned food technique; settings: read-out: ED50 (the source's name); how it was run: as §1

| Structure (SMILES) | EC50 [1] [µg/mL] | inhibition at 62.5 µg/mL [2] [%] | inhibition at 125 µg/mL [3] [%] | inhibition at 125 µg/mL [4] [%] | inhibition at 62.5 µg/mL [5] [%] | inhibition at 250 µg/mL [6] [%] | inhibition at 250 µg/mL [7] [%] | inhibition at 62.5 µg/mL [8] [%] | EC50 [9] [µg/mL] | inhibition at 125 µg/mL [10] [%] | inhibition at 250 µg/mL [11] [%] | inhibition at 125 µg/mL [12] [%] | inhibition at 250 µg/mL [13] [%] | EC50 [14] [µg/mL] | inhibition at 62.5 µg/mL [15] [%] | inhibition at 62.5 µg/mL [16] [%] | inhibition at 125 µg/mL [17] [%] | inhibition at 125 µg/mL [18] [%] | inhibition at 250 µg/mL [19] [%] | inhibition at 62.5 µg/mL [20] [%] | also measured |
| --- | --- | --- | --- | --- | --- | --- | --- | --- | --- | --- | --- | --- | --- | --- | --- | --- | --- | --- | --- | --- | --- |
| COc1cc(C)c(C(=O)O)c(O)c1C | 116 (≈ 589 µM) | 39.4 | 70.6 | 61.4 | 28.4 | 58 | 83.8 | 33 | 50.6 (≈ 258 µM) | 56.4 | 68 | 46.5 | 82 | 106 (≈ 541 µM) | 50 | 28.4 | 67.7 | 44.3 | 79.3 | 23.7 | inhibition at 250 µg/mL [21]: 53%; EC50 [22]: 71.1 µg/mL (≈ 362 µM); EC50 [23]: 74.5 µg/mL (≈ 380 µM); EC50 [24]: 73.8 µg/mL (≈ 376 µM) |
| CC(=O)C1=C(O)C=C2Oc3c(C)c(O)c(C(C)=O)c(O)c3C2(C)C1=O (racemic) [(+/-)-ISOUSNIC ACID] | 69.6 (≈ 202 µM) | 29.3 | 73.1 | 66.2 | 46.1 | 81 | 72.1 | 35.1 | 64.6 (≈ 188 µM) | 69.1 | 87.2 | 63.3 | 86.4 | 70.9 (≈ 206 µM) | 35.2 | 32.8 | 53.2 | 66.1 | 75.4 | 33.4 | inhibition at 250 µg/mL [21]: 84%; EC50 [22]: 62.3 µg/mL (≈ 181 µM); EC50 [23]: 70.4 µg/mL (≈ 204 µM); EC50 [24]: 71 µg/mL (≈ 206 µM) |
| C=C1C(=O)OC(CCCCCCCCCCCCC)C1C(=O)O (racemic) [(+/-)-Protolichesterinic acid] | 61.4 (≈ 189 µM) | 28.3 | 77 | 90 | 44.3 | 90.3 | 100 | 78.3 | 23.1 (≈ 71.2 µM) | 50 | 89.3 | 78 | 83.3 | 55.7 (≈ 172 µM) | 67 | 39.3 | 72.3 | 72.2 | 80.3 | 44.3 | inhibition at 250 µg/mL [21]: 90%; EC50 [22]: 57.1 µg/mL (≈ 176 µM); EC50 [23]: 77.6 µg/mL (≈ 239 µM); EC50 [24]: 16.1 µg/mL (≈ 49.5 µM) |
| COC(=O)c1c(C)cc(OC(=O)c2c(C)cc(O)c(C=O)c2O)c(C)c1O [ATRANORIN] | 39.7 (≈ 106 µM) | 44.3 | 62 | 78 | 22 | 90 | 89.7 | 56.3 | 64.6 (≈ 173 µM) | 67.7 | 80 | 81.3 | 81.3 | 50.3 (≈ 134 µM) | 40 | 67.3 | 43 | 89.7 | 60.3 | 50 | inhibition at 250 µg/mL [21]: 100%; EC50 [22]: 105 µg/mL (≈ 280 µM); EC50 [23]: 58.8 µg/mL (≈ 157 µM); EC50 [24]: 44.8 µg/mL (≈ 120 µM) |
| COC(=O)c1c(C)cc(O)c(C)c1O [ATRARIC ACID] | 80.2 (≈ 409 µM) | 28.3 | 67 | 72.3 | 22.3 | 80.5 | 89.3 | 44 | 57.5 (≈ 293 µM) | 50.3 | 90.3 | 50 | 80.3 | 82.3 (≈ 420 µM) | 46 | 33 | 50 | 50 | 88.3 | 26.7 | inhibition at 250 µg/mL [21]: 74.3%; EC50 [22]: 81.5 µg/mL (≈ 415 µM); EC50 [23]: 77.2 µg/mL (≈ 394 µM); EC50 [24]: 57 µg/mL (≈ 290 µM) |
| COc1cc(C)c(C(=O)Oc2cc(C)c(C(=O)O)c(O)c2C)c(O)c1C=O [BAEOMYCESIC ACID] | 86.7 (≈ 231 µM) | 17.1 | 61.4 | 38.2 | 11.4 | 57.9 | 77.1 | 18.3 | 71.3 (≈ 190 µM) | 28.4 | 49.1 | 47.1 | 81.6 | 110 (≈ 293 µM) | 33.4 | 32.2 | 29.3 | 44.4 | 44.4 | 33.5 | inhibition at 250 µg/mL [21]: 72.4%; EC50 [22]: 149 µg/mL (≈ 398 µM); EC50 [23]: 150 µg/mL (≈ 400 µM); EC50 [24]: 144 µg/mL (≈ 383 µM) |
| CCOC(=O)c1c(C)cc(O)c(C=O)c1O [ETHYL HEMATOMMATE] | 99 (≈ 441 µM) | 27.4 | 33.5 | 26.3 | 13.1 | 27.4 | 56.5 | 15.1 | 125 (≈ 557 µM) | 42.8 | 53.4 | 13.5 | 55.5 | 250 (≈ 1120 µM) | 15.3 | 28.4 | 32.6 | 47.5 | 50.4 | 6.4 | inhibition at 250 µg/mL [21]: 61%; EC50 [22]: 133 µg/mL (≈ 592 µM); EC50 [23]: 117 µg/mL (≈ 523 µM); EC50 [24]: 128 µg/mL (≈ 573 µM) |
| COc1cc(C)c2c(=O)c3c(O)cc(OC)cc3oc2c1 [LICHEXANTHONE] | 273 (≈ 955 µM) | 11.4 | 29.4 | 28.4 | 13 | 53.3 | 42 | 9.03 | 202 (≈ 707 µM) | 30.3 | 50 | 24.5 | 41 | 151 (≈ 528 µM) | 19.6 | 16.7 | 23.4 | 23.2 | 42.7 | 20.3 | inhibition at 250 µg/mL [21]: 37.3%; EC50 [22]: 174 µg/mL (≈ 608 µM); EC50 [23]: 134 µg/mL (≈ 467 µM); EC50 [24]: 149 µg/mL (≈ 520 µM) |
| COC(=O)c1c(C)cc(O)c(C=O)c1O [METHYL HAEMATOMMATE] | 60.3 (≈ 287 µM) | 53.1 | 72.6 | 47.3 | 24.4 | 67.3 | 71.3 | 34 | 50.5 (≈ 240 µM) | 61.4 | 78.2 | 50.5 | 81.7 | 71.2 (≈ 339 µM) | 50.6 | 44.2 | 46.4 | 66.6 | 69.3 | 46.5 | inhibition at 250 µg/mL [21]: 89.2%; EC50 [22]: 90.6 µg/mL (≈ 431 µM); EC50 [23]: 52.9 µg/mL (≈ 252 µM); EC50 [24]: 88.2 µg/mL (≈ 420 µM) |
| CCOC(=O)c1c(C)cc(O)cc1O [ORSELLINIC ACID, ETHYL ESTER] | 82.7 (≈ 421 µM) | 16.4 | 68.1 | 61.2 | 18.5 | 79.4 | 91.4 | 28.3 | 58.3 (≈ 297 µM) | 28 | 67.2 | 32.5 | 90.4 | 98.2 (≈ 501 µM) | 44.4 | 28.3 | 50.4 | 50.5 | 83.3 | 17.3 | inhibition at 250 µg/mL [21]: 78%; EC50 [22]: 86.9 µg/mL (≈ 443 µM); EC50 [23]: 114 µg/mL (≈ 580 µM); EC50 [24]: 72.5 µg/mL (≈ 370 µM) |
